Data published in ChEMBL document CHEMBL1148576, “Identification of potent water soluble purine-scaffold inhibitors of the heat shock protein 90” (J Med Chem, 2006).

Tests used:
[1] = molecular target: T1, Heat shock protein HSP 90-beta (Homo sapiens, UniProt P08238); experiment: Inhibitory activity against Hsp90 in human breast cancer SKBr3 cell line; assay type: cell-based
[2] = molecular target: T1, Heat shock protein HSP 90-beta; experiment: Inhibitory activity against Hsp90 in human breast cancer MDA-MB-468 cell line; assay type: cell-based
[3] = test system: MDA-MB-468; experiment: Growth inhibition in human breast cancer MDA-MB-468 cell line using SRB; assay type: functional, cell-based
Outline: (§1)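 Sulforhodamine B growth assay. Plating densities were 6000 (SKBr3), 8000 (MDA-MB-468) or 10,000 (MRC-5) cells/well, attached overnight. Drug, added in triplicate, was 1:1 serially diluted with DMSO or PBS vehicle. Exposure lasted 72 h, then cells were fixed with TCA and stained with 0.4% SRB.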

[4] = test system: MDA-MB-468; experiment: Antimitotic activity in human breast cancer MDA-MB-468 cell line; assay type: functional, cell-based
Outline: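 MDA-MB-468 cells seeded at 8000/well, attached overnight, then exposed to drug or DMSO vehicle for 24 h at 37 °C, 5% CO2. Cells fixed in cold methanol, blocked, then probed with Tg-3 antibody against mitotically phosphorylated nucleolin, followed by HRP anti-mouse IgM and ECL luminescence. IC50 taken as the concentration that doubles luminescence over vehicle.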

[5] = test system: SK-BR-3; experiment: Growth inhibition in human breast cancer SKBr3 cell line using SRB; assay type: functional, cell-based
[6] = molecular target: T1, Heat shock protein HSP 90-beta; experiment: Inhibition of Her2 degradation in human breast cancer SKBr3 cell line; assay type: functional, cell-based
Outline: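 Fixed in cold methanol, blocked, then probed overnight at 4 °C with anti-Her2, then HRP anti-rabbit and ECL luminescence. Normal rabbit IgG background was subtracted.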

[7] = Solubility in water; assay type: physicochemical
[8] = molecular target: Heat shock protein HSP 90 (Mus musculus); experiment: Binding affinity to Hsp90 in mouse lung tissue
[9] = test system: MRC5; experiment: Cytotoxicity against normal lung fibroblast MRC5 cell line; assay type: functional, cell-based; settings: Homo sapiens; outline: as §1
[10] = molecular target: Heat shock protein HSP 90 (Mus musculus); experiment: Binding affinity to Hsp90 in mouse heart tissue

T1 sequence (P08238 whole entry): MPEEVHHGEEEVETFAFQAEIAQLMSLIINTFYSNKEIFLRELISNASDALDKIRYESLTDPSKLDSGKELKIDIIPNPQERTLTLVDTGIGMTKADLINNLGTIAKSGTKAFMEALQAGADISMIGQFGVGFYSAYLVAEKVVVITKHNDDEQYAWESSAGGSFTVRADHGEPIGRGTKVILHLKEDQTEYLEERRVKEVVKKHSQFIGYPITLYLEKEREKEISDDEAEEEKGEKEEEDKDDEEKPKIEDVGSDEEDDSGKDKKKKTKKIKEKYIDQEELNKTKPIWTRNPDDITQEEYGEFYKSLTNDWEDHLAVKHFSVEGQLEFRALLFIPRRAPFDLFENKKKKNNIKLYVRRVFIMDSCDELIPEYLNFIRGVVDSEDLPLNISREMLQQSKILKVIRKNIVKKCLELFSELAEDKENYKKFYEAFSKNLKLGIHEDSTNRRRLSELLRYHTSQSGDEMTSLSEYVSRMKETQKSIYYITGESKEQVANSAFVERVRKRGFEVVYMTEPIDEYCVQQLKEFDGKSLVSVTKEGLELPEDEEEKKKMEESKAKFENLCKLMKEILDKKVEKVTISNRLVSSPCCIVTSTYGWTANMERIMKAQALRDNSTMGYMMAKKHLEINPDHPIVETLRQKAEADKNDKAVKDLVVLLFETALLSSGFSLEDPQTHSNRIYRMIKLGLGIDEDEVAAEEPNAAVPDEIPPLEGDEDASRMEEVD

Structure (SMILES)	EC50 [1] [nM]	EC50 [2] [nM]	IC50 [3] [nM]	IC50 [4] [nM]	IC50 [5] [nM]	IC50 [6] [nM]	solubility [7] [µg/mL]	EC50 [8] [nM]	EC50 [10] [µM]	IC50 [9] [nM]
C#CCCCn1c(Cc2cc3c(cc2Br)OCO3)nc2c(N)nc(F)nc21	56.5	30.5	350	310	215	210	–	–	–	–
CC(C)NCCCn1c(Cc2cc3c(cc2I)OCO3)nc2c(N)nc(F)nc21	50.4	39.1	90	100	45	80	> 5000	2400	6.9	> 5000
C#CCCCn1c(Sc2cc3c(cc2Br)OCO3)nc2c(N)ncnc21	50.4	77.1	560	530	–	365	–	–	–	–
C#CCCCn1c(Sc2cc3c(cc2I)OCO3)nc2c(N)ncnc21	10.8	10.9	170	184	90	100	–	–	–	–
C#CCCCn1c(Cc2cc3c(cc2I)OCO3)nc2c(N)nc(F)nc21	22.3	23.7	150	180	90	90	–	–	–	–
CC(C)NCCCn1c(Sc2cc3c(cc2Br)OCO3)nc2c(N)ncnc21	–	–	270	375	142	–	> 5000	–	–	–
CC(C)NCCCn1c(Sc2cc3c(cc2I)OCO3)nc2c(N)ncnc21 [PU-H71]	–	–	58	70	–	–	> 5000	–	–	1000

Continued, in another order:

EC50 [1] [nM]	EC50 [2] [nM]	IC50 [3] [nM]	IC50 [4] [nM]	IC50 [5] [nM]	IC50 [6] [nM]	solubility [7] [µg/mL]	EC50 [8] [nM]	EC50 [10] [µM]	Structure (SMILES)	IC50 [9] [nM]
4600	4500	27300	> 50000	20600	30000	–	–	–	C#CCCCn1c(Cc2cc(OC)c(OC)cc2Cl)nc2c(N)nc(F)nc21	–
77.2	51.2	440	450	250	300	–	–	–	C#CCCCn1c(Cc2cc3c(cc2Cl)OCO3)nc2c(N)nc(F)nc21	–
> 15000	> 15000	> 50000	> 50000	> 50000	> 50000	–	–	–	C#CCCCn1c(Cc2cc(OC)c(OC)cc2I)nc2c(N)nc(F)nc21	–
> 15000	> 15000	> 50000	> 50000	55000	> 50000	–	–	–	C#CCCCn1c(Cc2cc(OC)c(OC)cc2Br)nc2c(N)nc(F)nc21	–
